Results on 38 compounds are retold here after ChEMBL document CHEMBL1134329, “Dopamine D(3) receptor antagonists. 1. Synthesis and structure-activity relationships of 5,6-dimethoxy-N-alkyl- and N-alkylaryl-substituted 2-aminoindans” (J Med Chem, 2001).

Assay [1] has as its target D(3) dopamine receptor (Rattus norvegicus) (UniProt P19020). Nature of the assay: Inhibition of [3H]spiperone at D3 dopamine receptors on CHO cell membranes; 1000 nM. Format: cell-based. An outline of the steps: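 Cloned rat D3 receptor in stably transfected CHO cell membranes, filtration assay with [3H]spiperone (0.3 nM). Single concentration of 1000 nM in duplicate, given as mean % inhibition. Buffer 20 mM HEPES, 10 mM MgSO4, 150 mM NaCl, 1 mM EDTA pH 7.4, 1 h at room temperature. 3 µM haloperidol for nonspecific binding.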

For assay [2], the target named is D(2) dopamine receptor (Rattus norvegicus) (UniProt P61169). Description: Inhibition of [3H]-PNU-86170 binding at D2 dopamine receptors on CHO cell membranes; 1000 nM. Format: cell-based. An outline of the steps:
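Single-point screen at 1000 nM in duplicate, reported as mean % inhibition. Rat D2 receptor stably expressed in CHO cell membranes, labelled with [3H]-PNU-86170 (2 nM). Buffer 20 mM HEPES/10 mM MgSO4 pH 7.4, 1 h at room temperature. Nonspecific binding defined by 3 µM haloperidol.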

The species entered for assay [3] is Rattus norvegicus. Nature of the assay: In vitro stability in rat hepatocytes relative to that of PNU-93385. Format: functional. Particulars: Hepatocyte. An outline of the steps: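 Compound incubated alongside reference PNU-93385. Metabolism followed by HPLC with UV detection. Intrinsic clearance is expressed relative to the reference to give relative metabolic stability.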

The next assay concerns the target D(3) dopamine receptor (Rattus norvegicus, UniProt P19020). Nature of the assay: Affinity at rat D3 dopamine receptor on CHO cell membranes by [3H]spiperone displacement.
The target of the next assay is D(2) dopamine receptor (Rattus norvegicus, UniProt P61169). Nature of the assay: Affinity at D2 dopamine receptor on CHO cell membranes by [3H]PNU-86170 displacement. Put shortly:
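Cloned rat D2 receptor stably expressed in CHO cells; membranes from cell pellets disrupted in ice-cold 50 mM Tris/5 mM EDTA/5 mM EGTA pH 7.4 with graded centrifugation. [3H]-PNU-86170 (2 nM) competition, 11 concentrations in duplicate, 20 mM HEPES/10 mM MgSO4 pH 7.4, 1 h room temperature. Haloperidol 3 µM defines nonspecific binding. Filtration or SPA read-out; one-site fit IC50, Ki by Cheng-Prusoff.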

The target in assay [4] is T1, 5-hydroxytryptamine receptor 1A (Rattus norvegicus, UniProt P19327).
T1 sequence (P19327 whole entry): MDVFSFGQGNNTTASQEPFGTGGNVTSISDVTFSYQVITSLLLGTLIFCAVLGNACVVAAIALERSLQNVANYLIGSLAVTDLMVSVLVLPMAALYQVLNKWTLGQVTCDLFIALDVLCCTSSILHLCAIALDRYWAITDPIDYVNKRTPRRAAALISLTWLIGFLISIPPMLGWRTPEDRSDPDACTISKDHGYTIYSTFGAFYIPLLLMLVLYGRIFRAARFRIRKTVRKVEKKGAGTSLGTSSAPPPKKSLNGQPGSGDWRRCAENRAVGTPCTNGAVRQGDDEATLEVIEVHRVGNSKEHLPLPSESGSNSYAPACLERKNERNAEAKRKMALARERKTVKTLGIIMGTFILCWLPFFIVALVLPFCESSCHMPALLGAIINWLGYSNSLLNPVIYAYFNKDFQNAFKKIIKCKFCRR
Nature of the assay: Binding affinity towards 5-hydroxytryptamine 1A receptor. An outline of the steps: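 Competition binding with [3H]-8-OH-DPAT at 5-HT1A sites in CHO cells expressing the cloned receptor. Affinity is given as Ki (nM) with SD or 95% CI. Compounds were first screened at 1 µmol/L in a monoaminergic/opioid/adrenergic receptor profile binding assay.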

Assay [5] has as its system Rattus norvegicus. Nature of the assay: Inhibition of (+)-MK-801-induced hyperactivity in rats following 200 umol/kg i.p. Format: functional. The arrangement: scale not given: the % may be the effect or the level left. Put shortly: (§1)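 Rats given (+)-MK-801 0.2 mg/kg sc plus test compound ip, 10-200 µmol/kg, in vehicle of 0.9% NaCl in 0.25% methylcellulose. Locomotor activity expressed as % of vehicle control ±SEM, 8-26 animals per group.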

Assay [6] concerns Rattus norvegicus. Nature of the assay: Inhibition of (+)-MK-801-induced hyperactivity in rats following 30 umol/kg i.p. The arrangement: scale not given: the % may be the effect or the level left. Format: functional. Put shortly:
as §1

Assay [7] deals with Rattus norvegicus. Description: Inhibition of (+)-MK-801-induced hyperactivity in rats following 100 umol/kg i.p. Format: functional. The arrangement: scale not given: the % may be the effect or the level left. Put shortly:
as §1

Assay [8] deals with Rattus norvegicus. Nature of the assay: Inhibition of (+)-MK-801-induced hyperactivity in rats following 10 uM/kg i.p. Format: functional. Also on record: scale not given: the % may be the effect or the level left. An outline of the steps:
as §1

Chain of D(2) dopamine receptor (Rattus norvegicus) (P61169 whole entry): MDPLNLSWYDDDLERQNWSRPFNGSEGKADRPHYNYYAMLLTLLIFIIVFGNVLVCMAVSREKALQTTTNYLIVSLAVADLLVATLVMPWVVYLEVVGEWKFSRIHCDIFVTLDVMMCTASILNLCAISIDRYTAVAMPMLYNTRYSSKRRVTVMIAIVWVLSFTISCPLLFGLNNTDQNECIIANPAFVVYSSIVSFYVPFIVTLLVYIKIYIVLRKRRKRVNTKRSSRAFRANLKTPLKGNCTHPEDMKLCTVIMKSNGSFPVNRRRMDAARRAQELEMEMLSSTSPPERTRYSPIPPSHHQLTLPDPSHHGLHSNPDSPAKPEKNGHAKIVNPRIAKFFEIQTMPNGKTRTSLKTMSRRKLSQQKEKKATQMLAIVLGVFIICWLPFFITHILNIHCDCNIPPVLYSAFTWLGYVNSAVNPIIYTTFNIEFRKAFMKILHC
Chain of D(2) dopamine receptor (P61169 whole entry): as above
Chain of D(3) dopamine receptor (Rattus norvegicus) (P19020 whole entry): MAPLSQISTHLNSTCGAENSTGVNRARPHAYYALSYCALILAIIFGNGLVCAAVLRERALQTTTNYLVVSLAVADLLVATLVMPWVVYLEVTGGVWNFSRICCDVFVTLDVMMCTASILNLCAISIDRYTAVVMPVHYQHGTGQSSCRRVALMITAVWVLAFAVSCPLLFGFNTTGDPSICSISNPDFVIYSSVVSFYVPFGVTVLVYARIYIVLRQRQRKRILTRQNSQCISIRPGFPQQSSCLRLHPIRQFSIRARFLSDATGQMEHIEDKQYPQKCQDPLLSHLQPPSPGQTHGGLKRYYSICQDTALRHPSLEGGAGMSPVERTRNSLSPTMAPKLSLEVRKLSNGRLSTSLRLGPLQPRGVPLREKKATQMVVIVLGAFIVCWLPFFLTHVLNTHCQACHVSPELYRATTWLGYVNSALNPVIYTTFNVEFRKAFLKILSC
Chain of D(3) dopamine receptor (P19020 whole entry): as above

`C=CCN(CC=C)C1Cc2cc(OC)c(OC)cc2C1`: the results for the inhibition in assay [1] and in assay [2] were 12% and 19%, respectively. In the assay listed under Rattus norvegicus [3], the Stability was determined as 13%.

In the case of `COc1cc2c(cc1OC)CC(N1CCCCCC1)C2`, the figures for the inhibition in assay [1] and in assay [2] were 3% and 2%, respectively. In the assay filed under Rattus norvegicus [3], this compound displayed a Stability of 32%.

With `CCCN(CC1CC1)C1Cc2cc(OC)c(OC)cc2C1`, the Stability in the assay filed under Rattus norvegicus [3] stood at 23%.

With `CCCN(CCc1ccsc1)C1Cc2cc(OC)c(OC)cc2C1`, the Ki at D(3) dopamine receptor was 14 nM; at D(2) dopamine receptor, 61 nM. The compound further returned a Stability in the assay filed under Rattus norvegicus [3] of 14%.

With `CCCN(CCC)C1Cc2cccc(OC)c2C1` (configuration not stated), the Ki on D(3) dopamine receptor was found to be 45 nM; on D(2) dopamine receptor, 4.2 nM; in [4], 5.1 nM.

`CCCN1CC[C@H]2c3c(cccc3C(N)=O)CC[C@H]21`: the Stability in the assay listed under Rattus norvegicus [3] amounted to 100%.

Take `CCC(C)NC1Cc2cc(OC)c(OC)cc2C1` (configuration not stated): the inhibition in assay [1] was determined as 0%; in [2], 4%.

As for `COc1cc2c(cc1OC)CC(N(CCCF)CCCF)C2`, the inhibition in [1] came out at 3%. This compound showed a Stability in the assay listed under Rattus norvegicus [3] of 8%.

Regarding `CCCN(CC)C1Cc2cc(OC)c(OC)cc2C1`, the Ki amounted to 65 nM on D(3) dopamine receptor and 374 nM on D(2) dopamine receptor. In addition, the Stability in the assay listed under Rattus norvegicus [3] was determined as 42%.

Take `CCCN(CCc1csc(N)n1)C1Cc2cc(OC)c(OC)cc2C1`: the results for the Ki at D(3) dopamine receptor and on D(2) dopamine receptor were 136 nM and 265 nM, respectively.

As to `COc1cc2c(cc1OC)CC(N)C2`, the results for the inhibition in assay [1] and in [2] were 0% and 2%, respectively.

Regarding `CCCNC1Cc2cc(OC)c(OC)cc2C1`, the values for the inhibition in assay [1] and in assay [2] were 17% and 19%, respectively.

As for `CCCN(CCc1ccc(Br)cc1)C1Cc2cc(OC)c(OC)cc2C1`, the inhibitory constant (Ki) was found to be 22 nM at D(3) dopamine receptor and 97 nM at D(2) dopamine receptor.

Turning to `CCCN(CCCc1ccccc1)C1Cc2cc(OC)c(OC)cc2C1`, the results for the Ki at D(3) dopamine receptor and at D(2) dopamine receptor were 23 nM and 155 nM, respectively. The Stability in the assay listed under Rattus norvegicus [3] was 67%.

Regarding `CCCN(C(C)CC)C1Cc2cc(OC)c(OC)cc2C1` (configuration not stated), the values for the inhibition in assay [1] and in assay [2] were 16% and 2%, respectively.

With `COc1cc2c(cc1OC)CC(N(C)C)C2`, the inhibition is 26% in assay [1] and 19% in [2]. In the assay listed under Rattus norvegicus [3], this compound showed a Stability of 59%.

For the compound `COc1cc2c(cc1OC)CC(N(CC1CC1)CC1CC1)C2`, the inhibition is 0% in assay [1] and 15% in assay [2]. The compound further had a Stability in the assay filed under Rattus norvegicus [3] of 22%.

As to `CCCN(CCc1ccc(OC)c(OC)c1)C1Cc2cc(OC)c(OC)cc2C1`, the Ki on D(3) dopamine receptor is 29 nM; on D(2) dopamine receptor, 66 nM.

For the compound `CCCN(CCC)C1Cc2ccc(OC)cc2C1` (configuration not stated), the Ki at D(3) dopamine receptor was 84 nM; at D(2) dopamine receptor it was 263 nM.

On to `CCCN(CCc1cccc(N)c1)C1Cc2cc(OC)c(OC)cc2C1`, for which the Ki on D(3) dopamine receptor amounted to 45 nM; at D(2) dopamine receptor, 162 nM.

For `CCCN(CCC)C1Cc2ccc(O)cc2C1` (configuration not stated), the Ki on D(3) dopamine receptor was 14 nM; at D(2) dopamine receptor, 53 nM; in [4], above 3000 nM.

Take `CCCN(Cc1cccs1)C1Cc2cc(OC)c(OC)cc2C1`: the inhibition in assay [1] stood at 35%; in assay [2], 20%. In the assay listed under Rattus norvegicus [3], this compound displayed a Stability of 35%.

As to `CCCN(CCc1ccc(C(F)(F)F)cc1)C1Cc2cc(OC)c(OC)cc2C1`, the Ki at D(3) dopamine receptor came to 34 nM; on D(2) dopamine receptor it was 310 nM.

In the case of `CCCN(CCc1ccc(C(N)=O)cc1)C1Cc2cc(OC)c(OC)cc2C1`, the Ki was found to be 42 nM at D(3) dopamine receptor and 123 nM at D(2) dopamine receptor.

For `CCCN(Cc1ccsc1)C1Cc2cc(OC)c(OC)cc2C1`, the Ki on D(3) dopamine receptor amounted to 374 nM; at D(2) dopamine receptor, 1240 nM. In the assay filed under Rattus norvegicus [3], this compound had a Stability of 15%.

On D(3) dopamine receptor, `CCCCN(CCCC)C1Cc2cc(OC)c(OC)cc2C1` showed a Ki of 180 nM. In addition, the inhibition in assay [2] is 22%. Also, the Stability in the assay filed under Rattus norvegicus [3] is 13%.

On to `COc1cc2c(cc1OC)CC(N1CCOCC1)C2`, for which the values for the inhibition in assay [1] and in assay [2] were -2% and 10%, respectively. The compound further gave a Stability in the assay filed under Rattus norvegicus [3] of 41%.

For the compound `CCCN(CCC)C1Cc2cccc(O)c2C1` (configuration not stated), the Ki on D(3) dopamine receptor was 42 nM; on D(2) dopamine receptor, 5.2 nM; in assay [4] it was 19.5 nM.

For `CCCN(CCc1cccnc1)C1Cc2cc(OC)c(OC)cc2C1`, the Ki on D(3) dopamine receptor was found to be 134 nM; at D(2) dopamine receptor, 286 nM.

On to `CCCN(CCC)C1Cc2cc(OC)c(OC)cc2C1` [PNU-99194A], for which the Control is recorded as 143% in the assay with Rattus norvegicus [5], 447% in the assay with Rattus norvegicus [6], 391% in the assay on Rattus norvegicus [7] and 583% with Rattus norvegicus [8]. Besides, the values for the Ki at D(3) dopamine receptor and at D(2) dopamine receptor were 31 nM and 992 nM, respectively. Besides, the Stability in the assay listed under Rattus norvegicus [3] was 38%.

As to `CCCN(CCc1cccc(F)c1)C1Cc2cc(OC)c(OC)cc2C1`, the Ki at D(3) dopamine receptor was 30 nM; at D(2) dopamine receptor, 125 nM.

Take `COc1cc2c(cc1OC)CC(N1CCCC1)C2`: the inhibition amounted to 4% in [1] and 13% in [2].

`CCCN(CCc1cccs1)C1Cc2cc(OC)c(OC)cc2C1` came in with a Ki on D(3) dopamine receptor of 78 nM. Besides, the inhibition in assay [2] amounted to 86%. The same compound registered a Stability in the assay filed under Rattus norvegicus [3] of 26%.

As for `CCN(CC)C1Cc2cc(OC)c(OC)cc2C1`, the results for the inhibition in assay [1] and in [2] were 20% and 9%, respectively.

For `CCCN(CCc1ccc(OC)cc1)C1Cc2cc(OC)c(OC)cc2C1`, the Ki at D(3) dopamine receptor stood at 39 nM; at D(2) dopamine receptor, 163 nM. In the assay listed under Rattus norvegicus [3], the Stability worked out at 53%.

As to `CCCN(CCc1ccccc1)C1Cc2cc(OC)c(OC)cc2C1`, the results for the Ki at D(3) dopamine receptor and at D(2) dopamine receptor were 32 nM and 27 nM, respectively. Also, in the assay filed under Rattus norvegicus [3], the Stability turned out to be 12%.

With `CCCN(CCCF)C1Cc2cc(OC)c(OC)cc2C1`, the figures for the Ki at D(3) dopamine receptor and at D(2) dopamine receptor were 342 nM and 1840 nM, respectively. Besides, in the assay filed under Rattus norvegicus [3], the Stability was found to be 9%.

For `CCC(CC)NC1Cc2cc(OC)c(OC)cc2C1`, the inhibition in assay [1] and in [2] was 0% throughout.
